For 16 compounds, Activity, inhibition in vivo and UI results are on record in ChEMBL document CHEMBL1158364, “Synthesis and pharmacological evaluation of 2(3H)-furanones and 2(3H)-pyrrolones, combining analgesic and anti-inflammatory properties with reduced gastrointestinal toxicity and lipid peroxidation” (Eur J Med Chem, 2009).

For one data set, the system named is Gastric mucosa. As to the kind of experiment: Inhibition of lipid peroxidation assessed as malondialdehyde level per mg of protein in gastric mucosa isolated from albino rat treated 60 mg/kg, po by UV spectrophotometry. It is filed as functional. The procedure, abridged: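 After the ulcer scoring, gastric mucosa was scraped and homogenized in 1.8 mL ice-cold 1.15% KCl. Supernatant (1 mL) received 0.5 mL 30% TCA and 0.5 mL 0.8% TBA, then was heated 30 min at 80 °C. Tubes were chilled 10 min on ice and centrifuged 3000 rpm for 15 min before absorbance was read (TBARS/MDA, Ohkawa method).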

Data set [1] relates to Mus musculus. The data set is described as follows: Central analgesic activity in Swiss albino mouse assessed as reaction time required to elicit thermal stimulus-induced hind paw licking at 20 mg/kg, po after 60 mins by Turner hotplate method. It is filed as functional. The procedure, abridged: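 Swiss albino mice of either sex, 25–30 g, six per group. Compounds given orally in 1% CMC; controls received vehicle only. Hot plate held at 53 ± 0.5 °C. Reaction time is the interval from placement on the plate to hind-paw licking or jumping. Measured before dosing (0 min) and 1 h after oral dosing.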

Data set [2] relates to Rattus norvegicus. The data set is described as follows: Antiinflammatory activity in Wistar rat assessed as inhibition of carrageenan-induced paw odema at 20 mg/kg, po pretreated 30 mins pre-carrageenan challenge measured after 3 hrs relative to control. It is filed as functional. An outline of the steps: (§1)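 Wistar rats of either sex, 180–200 g, six per group; vehicle 0.5% CMC given orally. […] in sterile 0.9% NaCl, 0.1 mL, injected sub-plantar into the right hind paw 30 min after dosing. Paw volume read by saline-displacement plethysmometer at 2 and 3 h. % inhibition = (Vc−Vt)/Vc × 100.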

Data set [3] has as its system Rattus norvegicus. As to the kind of experiment: Gastrointestinal toxicity in albino rat assessed ulcer index at 60 mg/kg, po after 17 hrs. It is filed as organism-based. Also noted: dose 60 mg/kg, route oral. Particulars: in vivo. The procedure, abridged:
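Fasted albino rats (150–200 g; food, not water, withheld 24 h), groups of six, dosed orally at 60 mg/kg; controls got 1% methyl cellulose suspension. Normal diet for 17 h, then sacrifice. Stomach opened along greater curvature, washed, mucosa scored under magnifying glass (0.5 redness to 3.0 for >5 ulcers); severity index = treated group mean score minus control mean.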

Data set [4] relates to Rattus norvegicus. The data set is described as follows: Antiinflammatory activity in Wistar rat assessed as inhibition of carrageenan-induced paw odema at 20 mg/kg, po pretreated 30 mins pre-carrageenan challenge measured after 2 hrs relative to control. It counts as functional. An outline of the steps:
as §1
A general note: Carrageenan injected into the paw causes an acute inflammation.

The test system of data set [5] is Mus musculus. The data set is described as follows: Peripheral analgesic activity in Swiss albino mouse assessed as inhibition of acetic acid-induced writhing response at 20 mg/kg, po pretreated 1 hr before acetic acid challenge. It is filed as functional. Also noted: scale not given: the % may be the effect or the level left. An outline of the steps: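 Swiss albino mice of either sex, 25–30 g, housed singly and habituated 30 min in the test cage. Compounds given orally in 1% CMC; controls received 1% CMC. One hour after dosing, 0.10 mL 1% acetic acid was given i.p. Writhes were counted over 30 min and % protection derived versus control.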
(In writhing tests, fewer writhes than in controls are read as antinociception.)

For orientation: inhibition in vivo means the percentage by which the read-out fell short of the control.

On to `O=C1/C(=C/c2ccc(Cl)cc2)C=C(c2ccc(Cl)cc2)N1Cc1ccccc1`, for which the values for the Activity with Gastric mucosa, with Mus musculus [1] and in the data set with Mus musculus [5] were 0.31 nmol/mg protein, 11.55 s and 57.83%, respectively. For the same compound, the inhibition in vivo at 20 mg/kg in the data set on Rattus norvegicus [2] came to 88.9%; with Rattus norvegicus [4], 58.7%. In the data set with Rattus norvegicus [3], this compound displayed a UI of 0.1.
In the case of `COc1cc(/C=C2\C=C(c3ccc(Cl)cc3)N(Cc3ccccc3)C2=O)ccc1O`, the Activity with Gastric mucosa is on record as 0.558 nmol/mg protein. Further, the results for the inhibition in vivo at 20 mg/kg in the data set on Rattus norvegicus [2] and in the data set with Rattus norvegicus [4] were 42% and 36%, respectively. The UI with Rattus norvegicus [3] amounted to 0.5.
For the compound `CC(C)Cc1ccc(C(C)C(=O)O)cc1` (configuration not stated) [IBUPROFEN], the figures for the Activity in the data set with Mus musculus [1] and with Mus musculus [5] were 14.4 s and 65.06%, respectively. Further, the values for the inhibition in vivo at 20 mg/kg in the data set with Rattus norvegicus [2] and in the data set with Rattus norvegicus [4] were 89.5% and 80.9%, respectively. For the same compound, in the data set on Rattus norvegicus [3], the UI came to 0.9.
For `O=C1OC(c2ccc(Cl)cc2)=C/C1=C\c1ccc([N+](=O)[O-])cc1`, the Activity with Gastric mucosa amounted to 0.549 nmol/mg protein. For the same compound, the values for the inhibition in vivo at 20 mg/kg with Rattus norvegicus [2] and with Rattus norvegicus [4] were 36% and 4%, respectively. Moreover, in the data set on Rattus norvegicus [3], the UI is 0.4.
The corresponding values for `O=C1OC(c2ccc(Cl)cc2)=C/C1=C\c1ccccc1` are 0.522 nmol/mg protein, 36%, 18.9% and 0.9.
For `O=C1OC(c2ccc(Cl)cc2)=C/C1=C\c1ccccc1[N+](=O)[O-]`, the Activity with Gastric mucosa is listed as 0.429 nmol/mg protein. The inhibition in vivo at 20 mg/kg in the data set on Rattus norvegicus [2] amounted to 18.5%; in the data set on Rattus norvegicus [4] it was 4%. In the data set with Rattus norvegicus [3], this compound had a UI of 0.6.
As for `O=C1/C(=C/c2ccccc2)C=C(c2ccc(Cl)cc2)N1Cc1ccccc1`, the Activity with Gastric mucosa amounted to 0.605 nmol/mg protein. Moreover, the inhibition in vivo at 20 mg/kg in the data set on Rattus norvegicus [2] was found to be 37%; in the data set with Rattus norvegicus [4] it was 24%. In the data set with Rattus norvegicus [3], the UI is reported as 0.6.
Consider `COc1ccc(/C=C2\C=C(c3ccc(Cl)cc3)OC2=O)cc1`, for which, in the data set on Gastric mucosa, the Activity is given as 0.545 nmol/mg protein. The inhibition in vivo at 20 mg/kg in the data set on Rattus norvegicus [2] worked out at 32.3%; with Rattus norvegicus [4], 4%. Moreover, the UI in the data set with Rattus norvegicus [3] worked out at 0.5.
In the case of `O=C1OC(c2ccc(Cl)cc2)=C/C1=C\c1ccc(F)cc1`, the Activity is 0.329 nmol/mg protein in the data set with Gastric mucosa, 12.9 s in the data set on Mus musculus [1] and 50.6% in the data set with Mus musculus [5]. The values for the inhibition in vivo at 20 mg/kg in the data set on Rattus norvegicus [2] and with Rattus norvegicus [4] were 70.4% and 41.3%, respectively. In the data set with Rattus norvegicus [3], the UI is recorded as 0.4.
For `COc1cc(/C=C2\C=C(c3ccc(Cl)cc3)OC2=O)ccc1OC(C)=O`, the Activity in the data set with Gastric mucosa was found to be 0.597 nmol/mg protein. In addition, the figures for the inhibition in vivo at 20 mg/kg with Rattus norvegicus [2] and in the data set with Rattus norvegicus [4] were 37% and 24%, respectively. In the data set with Rattus norvegicus [3], this compound gave a UI of 0.3.
As to `O=C1/C(=C/c2ccc(F)cc2)C=C(c2ccc(Cl)cc2)N1Cc1ccccc1`, the Activity in the data set with Gastric mucosa worked out at 0.401 nmol/mg protein; with Mus musculus [1], 13.3 s; in the data set with Mus musculus [5] it was 59.03%. Further, the inhibition in vivo at 20 mg/kg with Rattus norvegicus [2] came to 89.5%; in the data set on Rattus norvegicus [4], 58.7%. In addition, in the data set on Rattus norvegicus [3], the UI is recorded as 0.2.
For the compound `O=C1OC(c2ccc(Cl)cc2)=C/C1=C\c1ccccc1Cl`, the figures for the Activity in the data set on Gastric mucosa, in the data set with Mus musculus [1] and with Mus musculus [5] were 0.494 nmol/mg protein, 12.69 s and 53.01%, respectively. Moreover, the inhibition in vivo at 20 mg/kg is 81.5% in the data set on Rattus norvegicus [2] and 62.7% with Rattus norvegicus [4]. Also, in the data set on Rattus norvegicus [3], the UI is 0.2.
For `O=C1OC(c2ccc(Cl)cc2)=C/C1=C\c1ccc(Cl)cc1`, the Activity in the data set with Gastric mucosa came to 0.403 nmol/mg protein; in the data set with Mus musculus [1], 12.67 s; in the data set with Mus musculus [5] it was 44.57%. For the same compound, the inhibition in vivo at 20 mg/kg was found to be 69.1% in the data set on Rattus norvegicus [2] and 40% in the data set on Rattus norvegicus [4]. In addition, the UI with Rattus norvegicus [3] is reported as 0.2.
`O=C1OC(c2ccc(Cl)cc2)=C/C1=C\c1ccc(Cl)cc1Cl`: the Activity came to 0.388 nmol/mg protein with Gastric mucosa, 11.86 s in the data set with Mus musculus [1] and 49.39% in the data set with Mus musculus [5]. Besides, the inhibition in vivo at 20 mg/kg came to 72.6% with Rattus norvegicus [2] and 53.3% in the data set with Rattus norvegicus [4]. Besides, the UI in the data set on Rattus norvegicus [3] is given as 0.1.
`COc1ccc(/C=C2\C=C(c3ccc(Cl)cc3)OC2=O)cc1OC`: the Activity in the data set with Gastric mucosa was 0.533 nmol/mg protein. In addition, the inhibition in vivo at 20 mg/kg in the data set on Rattus norvegicus [2] came out at 36%; in the data set on Rattus norvegicus [4] it was 9.33%. In the data set on Rattus norvegicus [3], the UI amounted to 0.3.
As to `O=C1/C(=C/c2ccc([N+](=O)[O-])cc2)C=C(c2ccc(Cl)cc2)N1Cc1ccccc1`, the Activity in the data set on Gastric mucosa stood at 0.403 nmol/mg protein. Moreover, the inhibition in vivo at 20 mg/kg in the data set with Rattus norvegicus [2] was 19.8%; in the data set with Rattus norvegicus [4], 12%. For the same compound, in the data set on Rattus norvegicus [3], the UI came to 0.4.
